ChEMBL document CHEMBL1152376, “N-[(Dihydroxyphenyl)acyl]serotonins as potent inhibitors of tyrosinase from mouse and human melanoma cells” (Bioorg Med Chem Lett, 2009)
Calls of active or inactive are those of the source. The calls are words filed in the database; no cut-off is given here.

Experiments:
[1] = Cytotoxicity against mouse B16 cells assessed as cell viability at 20 uM after 2 days by tetrazolium reduction assay; assay type: cell-based; conditions: read-out: Activity
In short: (§1)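 B16 cells seeded at 1.5 × 10⁴ per well, cultured 1 day, then given compound in ethanol (stock 0–10 mM) and incubated 2 days. Medium aspirated and viability measured with a tetrazolium reagent. Values are means of 8 or 9 wells, with Student's t-test against control.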

[2] = biological target: T1, Tyrosinase (Mus musculus, UniProt P11344); experiment: Inhibition of catecholase activity of tyrosinase in mouse B16 cells assessed as dopachrome formation; assay type: cell-based
T1 sequence (P11344 whole entry): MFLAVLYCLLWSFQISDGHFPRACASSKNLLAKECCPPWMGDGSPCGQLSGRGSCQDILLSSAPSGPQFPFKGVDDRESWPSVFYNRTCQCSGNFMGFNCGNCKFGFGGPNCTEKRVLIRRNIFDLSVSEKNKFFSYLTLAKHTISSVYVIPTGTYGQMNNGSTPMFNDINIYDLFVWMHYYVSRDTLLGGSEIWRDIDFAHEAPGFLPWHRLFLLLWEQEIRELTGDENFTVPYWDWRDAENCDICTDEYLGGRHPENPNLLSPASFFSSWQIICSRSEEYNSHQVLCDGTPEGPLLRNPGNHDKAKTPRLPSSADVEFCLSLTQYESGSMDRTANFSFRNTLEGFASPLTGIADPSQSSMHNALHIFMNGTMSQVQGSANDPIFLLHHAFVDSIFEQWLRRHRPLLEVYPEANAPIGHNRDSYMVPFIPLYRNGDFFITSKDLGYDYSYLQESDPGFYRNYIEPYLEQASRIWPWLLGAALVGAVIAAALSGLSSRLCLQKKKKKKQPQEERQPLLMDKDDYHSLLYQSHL

[3] = system: B16; experiment: Antimelanogenic activity in mouse B16 cells assessed as inhibition of extracellular melanin formation after 2 days; conditions: B16, 48 h
[4] = system: B16; experiment: Cytotoxicity against mouse B16 cells assessed as cell viability at < 30 uM after 2 days by tetrazolium reduction assay; assay type: cell-based; conditions: b16, 48 h; in short: as §1
[5] = system: B16; experiment: Cytotoxicity against mouse B16 cells assessed as cell viability at 10 to 30 uM after 2 days by tetrazolium reduction assay; assay type: cell-based; conditions: b16, 48 h; in short: as §1
[6] = Cytotoxicity against mouse B16 cells assessed as cell viability at 200 uM after 2 days by tetrazolium reduction assay; assay type: cell-based; conditions: read-out: Activity
In short: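 B16 mouse melanoma cells in DMEM with 15% FBS, seeded at 1.5 × 10⁴ cells per well and cultured 1 day. Compound then added in ethanol and incubated 2 days. Medium aspirated and viability read with a tetrazolium reagent. Means of 8 or 9 wells, Student's t-test versus control.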

[7] = system: B16; experiment: Antimelanogenic activity in mouse B16 cells assessed as inhibition of intracellular melanin accumulation at 2 to 40 uM after 2 days; assay type: functional, cell-based
In short: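 B16 cells grown in DMEM with 15% FBS, seeded at 7.5 × 10⁴ cells per well, cultured 1 day, then given compound in ethanol and incubated 2 days. Cells scraped, washed with PBS and sonicated in 0.2 ml 1 N NaOH. Intracellular melanin read as homogenate absorbance at 415 nm, expressed as % control.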

[8] = Cytotoxicity against human HMVII cells assessed as cell viability at 40 uM after 2 days by tetrazolium reduction assay; assay type: cell-based; conditions: hmv-2, 48 h
In short: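 HMV-II cells given compound in ethanol and incubated 2 days, then viability measured by tetrazolium reduction. Values are % control, mean ± SEM (n = 3–4) from a representative repeated experiment.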

[9] = biological target: T1, Tyrosinase; experiment: Apparent noncompetitive inhibition of catecholase activity of tyrosinase in mouse B16 cells by Lineweaver-Burke plot analysis; assay type: cell-based; conditions: read-out: Ki(app)
In short: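 Tyrosinase extracted from B16 cells (DMEM, 15% FBS) was assayed with L-DOPA in 50 mM phosphate buffer pH 6.8 at 37 °C. Dopachrome formation over 5 min was read at 475 nm (ε = 3700 M⁻¹ cm⁻¹). Inhibitor was tested at several fixed levels (e.g. 0–70 µM), L-DOPA was varied, Lineweaver–Burk lines were fitted by least squares, and apparent Ki was derived.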

[10] = Antimelanogenic activity in human HMVII cells assessed as inhibition of intracellular melanin accumulation at 20 to 40 uM after 2 days; assay type: functional, HMV-2
[11] = system: B16; experiment: Ratio of IC50 of drug to IC50 of kojic acid for antimelanogenic activity in mouse B16 cells; assay type: functional
In short: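 B16 cells (1.5 × 10⁴ per well) were cultured 1 day, given compound in ethanol (stock 0–10 mM), and incubated 2 days. Medium darkening from extracellular melanin was read at 415 nm and IC50 derived.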

[12] = biological target: T2, Tyrosinase (Mus musculus) (UniProt P11344); experiment: Inhibition of catecholase activity of tyrosinase in mouse B16 cells assessed as residual activity at […] preincubated for 5 to 30 mins in absence of L-DOPA substrate; assay type: cell-based
T2 sequence (whole entry): T1 sequence (P11344 whole entry)
In short: (§2)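 Enzyme was preincubated with inhibitor (added in ethanol as a 20 mM stock) in 50 mM phosphate buffer pH 6.8, with or without 0.125 mM L-DOPA, at 37 °C for 5, 10, 20 or 30 min. Buffer containing 5.3 mM L-DOPA was then added and dopachrome read at 475 nm. Control (=100) was 31 min preincubation without inhibitor; mean ± sd, n = 3.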

[13] = biological target: T2, Tyrosinase (Mus musculus); experiment: Inhibition of catecholase activity of tyrosinase in mouse B16 cells assessed as residual activity at […] measured after preincubation presence of L-DOPA substrate; assay type: cell-based; conditions: TDE = time-dependent effect; in short: as §2

IC50 [2] [µM]	IC50 [3] [µM]	Compound	viability at 48 h, 20 µM [1] [%]	Activity [5]	also measured
68	13	Oc1ccc2[nH]ccc2c1	100		
42	15	O=C(NCCc1c[nH]c2ccc(O)cc12)c1ccc(O)cc1O	101		Activity [4]: Non-toxic
		COc1ccc2[nH]cc(CCNC(=O)/C=C/c3ccc(O)c(O)c3)c2c1	41	Toxic	
		O=C(NCCc1c[nH]c2ccccc12)c1ccccc1	85	Toxic	
73	3	O=C(NCCc1c[nH]c2ccc(O)cc12)c1ccc(O)c(O)c1	99		Activity [7]: inactive; Activity [8]: Toxic; Ki [9]: 64 µM; inhibition (INH) [10]: 20%; Activity [4]: Non-toxic; Ratio IC50 [11]: 40
		NC(=O)c1ccc(O)c(O)c1 [PROTOCATECHUAMIDE]			Ki ([9]; in the assay text read “Competitive” for “Apparent noncompetitive”): 3700 µM
28	15	O=C(/C=C/c1ccc(O)c(O)c1)NCCc1c[nH]c2ccc(O)cc12 [N-CAFFEOYLSEROTONIN]	99		Activity [4]: Non-toxic
	> 30	COc1cc(/C=C/C(=O)NCCc2c[nH]c3ccccc23)ccc1O	102		
311	> 30	CC(=O)NCCc1c[nH]c2ccc(O)cc12 [ACETYLSEROTONIN]	93		Activity [12]: Active; Activity [13]: tde; Ki [9]: 240 µM
		O=C(NCCc1ccc(O)cc1)c1ccc(O)c(O)c1	88	Toxic	
233	> 30	O=C(NCCc1c[nH]c2ccc(O)cc12)c1ccc(O)cc1	100		
216	23	COc1cc(/C=C/C(=O)NCCc2c[nH]c3ccc(O)cc23)ccc1O [N-FERULOYL SEROTONIN]	100		Activity [4]: Non-toxic
	> 30	O=C(NCCc1c[nH]c2ccccc12)c1ccc(O)cc1	94		
		O=C(/C=C/c1ccc(O)c(O)c1)NCCc1c[nH]c2ccccc12	54	Toxic	
		O=C(NCCc1c[nH]c2ccccc12)c1ccc(O)c(O)c1	69	Toxic	
333	> 30	O=C(NCCc1c[nH]c2ccc(O)cc12)c1ccccc1	96		
211	> 30	COc1cc(C(=O)NCCc2c[nH]c3ccc(O)cc23)ccc1O	93		Activity [4]: Non-toxic
		O=C(/C=C/c1ccc(O)c(O)c1)NCCc1ccc(O)cc1	84	Toxic	

Compound	IC50 [2] [µM]	IC50 [3] [µM]	viability at 48 h, 20 µM [1] [%]	Activity [5]	also measured
O=c1cc(CO)occ1O [KOJIC ACID]		111			viability at 48 h, 200 µM [6]: 99%
NCCc1c[nH]c2ccc(O)cc12 [SEROTONIN]	550	> 30	101		
